Assay [1] in a line: S. cerevisiae growth inhibition in permissive medium (OD615), pilot counter-assay for S. cerevisiae lifespan shortening project, permissive growth control (AID 705;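 active means growth inhibition above 25% in both replicates, a cutoff set 3 SD above the mean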). To be noted: OD615, 24 h, at 10 µM, hits give high values. The procedure, abridged: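 System: S. cerevisiae with engineered DeaD lifespan system / Measured by: absorbance (optical density) at 615 nm / Read-out: reduction in yeast growth (OD615) / Times: 4 h cell pre-growth, 24 h exposure at 30 °C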

Assay [2] is described as follows: S. cerevisiae growth inhibition in restrictive medium, OD615, pilot screen, restrictive growth control, yeast lifespan reduction project (AID 706;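 active means growth inhibition above a set limit, 3 SD over mean compound inhibition, in both replicates, cut at about 43% in these data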;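 further: modified DeaD lifespan yeast strain shifted to restrictive glucose medium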). The conditions noted are these: OD615, 48 h, at 10 µM, hits give high values. The procedure, abridged: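 System: Engineered S. cerevisiae DeaD strain | Buffer or medium: Glucose-based CSMM-D restrictive medium | Schedule: 4 h pre-incubation, 48 h exposure at 30 °C | Technique: Optical density at 615 nm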

Assay [3] is described as follows: doxorubicin toxicity protection in MRP-1 cells – H69AR cells, CellTiter-Glo, duplicate, MRP-1 activator project, pilot screen (AID 807;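 active means viability increase at or above a cutoff of the median across tested compounds plus 3 SD, cut at about 8.5% in these data, passing the limit was not always enough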;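 further: compound pretreatment 18-22 h then 72 h combined with doxorubicin; 0% = doxorubicin alone and 100% = vehicle without doxorubicin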). To be noted: H69AR viability with doxorubicin, CellTiter-Glo luminescence; at 10 µM; hits give high values. In general terms: Cellular ATP, detected with luciferase, serves as a proxy for viable cell number.
A short description of assay [4]: viability of HCT116 without oncogenic beta-catenin – human colon tumor cells, pilot screen (AID 823;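 active means cell viability at or below a set limit in both duplicate runs, the limit being the all-compound median minus 4 SD, cut at about 23% in these data, passing the limit was not always enough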;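 further: 0% = wells killed by 20 µM Hyamine and 100% = untreated DMSO cell wells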). The conditions noted are these: HCT116 beta-catenin knockout viability, CellTiter-Glo, 60 h; at 10 µM; hits give low values.
Assay [5] is described as follows: RAM pathway blockade in budding yeast – dse1pr::URA3 reporter, 5-FOA selection, pilot screen (AID 869;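 active means inhibition over a set limit, the all-compound mean plus 3 SD, in both replicate runs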;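 further: 0% = DMSO wells with no growth and 100% = 10 µM 1-NA-PP1 with full growth; RAM network block rescues cells from 5-FOA so hits raise OD615 growth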). The conditions noted are these: S. cerevisiae dse1pr::URA3 5-FOA growth, OD615, 2 d; at 10 µM; hits give high values; strain carries analog-sensitive mutant Cbk1 kinase.
The nature of assay [6]: RAM signaling pathway blockade in yeast – S. cerevisiae, Pdr1DBD-CYC8 efflux-inhibited sensitized strain, primary screen (AID 1298).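 Further: 0% = DMSO untreated cells without growth and 100% = 10 µM 1-NA-PP1 full growth; higher means more yeast growth rescued from 5-FOA killing.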 The conditions noted are these: S. cerevisiae cbk1-as DSE1-URA3 strain, 5-FOA growth OD615, 2 d; at 50 µM; hits give high values.

The structures appear in SMILES notation. Values without a mark were called inactive. Results filed as inconclusive are left out. Activity calls are given as the source filed them.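 How the source made its calls, unless noted: active means RAM network inhibition above 8.4% in each of two replicates, 3 SD over the compound average; inconclusive means above 8.4% inhibition in only one replicate; inactive means 8.4% inhibition or less in each replicate.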

These results are taken from PubChem BioAssay.

Take `CC(=O)Nc1c(C(=O)c2ccc(F)cc2)oc2ccccc12`: the growth inhibition in assay [1] is -23.1%; in assay [2], -4.12%. For the same compound, in assay [3], the viability increase was -3.23%. The viability (usually a read-out of living cells in per cent, often relative to untreated cells) in assay [4] was 87.4%. Moreover, in assay [5], the inhibition (commonly the relative decrease from the control value, in per cent) is 2.3%. In addition, in assay [6], the RAM network inhibition was 7.49%.

`CC(=O)c1cccc(NC(=O)N2CCCC2C(=O)Nc2c(C)cccc2C)c1` (stereo not given): the growth inhibition is -22.1% in assay [1] and -1.14% in assay [2]. Moreover, the viability increase in assay [3] was -2.28%. Also, the viability in assay [4] is 94.1%. Besides, the inhibition in assay [5] is 1.62%. For the same compound, the RAM network inhibition in assay [6] is 3.69%.

Consider `COCc1cc(=O)n2c(-c3ccccc3OC)n[nH]c2n1`, for which the growth inhibition was -14% in assay [1] and 4.39% in assay [2]. Also, the viability increase in assay [3] was -3.36%. Moreover, the viability in assay [4] is 92.7%. Besides, the inhibition in assay [5] is 2.2%. In addition, the RAM network inhibition in assay [6] is 9.13%.

On to `CNC(=O)c1ccc(-c2sc3nc(N4CCOCC4)c4c(c3c2N)CCCC4)o1`, for which the values for the growth inhibition in assay [1] and in assay [2] were 0.875% and 17.2%, respectively. Besides, the viability increase in assay [3] is -7.88%. In addition, in assay [4], the viability is 39.6%. Also, the inhibition in assay [5] was -0.54%. Moreover, the RAM network inhibition in assay [6] was 5.11%.

On to `C=CCn1c(CCNC(=O)C(C)(C)C)nc2ccccc21`, for which the figures for the growth inhibition in assay [1] and in assay [2] were -10.5% and 3.93%, respectively. Also, the viability increase in assay [3] is -1.82%. For the same compound, the viability in assay [4] was 103%. For the same compound, the inhibition in assay [5] was 1.94%. In addition, the RAM network inhibition in assay [6] is 3.12%.

For the compound `CCOc1cc(CNC(=O)CN2C(=O)c3ccccc3S2(=O)=O)ccc1OC`, the growth inhibition in assay [1] is -22.6%; in assay [2] it was -10.7%. In addition, the viability increase in assay [3] was -0.6%. For the same compound, the viability in assay [4] was 98.1%. Besides, the inhibition in assay [5] is 1.69%. Further, the RAM network inhibition in assay [6] was 0.32%.

Turning to `Cc1ccc(-c2nc(S(=O)(=O)c3ccc(F)cc3)c(SCC(=O)NCC3CCCO3)o2)cc1` (stereo not given), the growth inhibition in assay [1] was -6.27%; in assay [2], 1.93%. In addition, the viability increase in assay [3] was -6.02%. Moreover, the viability in assay [4] is 93.6%. Besides, the inhibition in assay [5] was 0.14%. The RAM network inhibition in assay [6] was 0.57%.

Take `Cn1cnnc1SCc1ccc(C(=O)O)cc1`: the growth inhibition is -5.04% in assay [1] and 7.69% in assay [2]. Besides, the viability increase in assay [3] was -1.36%. The viability in assay [4] was 98.1%. In addition, the inhibition in assay [5] was 1.06%. Also, in assay [6], the RAM network inhibition was 1.81%.

Turning to `CCN(CC)CCOc1c(Br)ccc2c1sc1nc3n(c(=O)c12)CCC3`, the growth inhibition was -1.77% in assay [1] and 6.08% in assay [2]. The viability increase in assay [3] is -5.02%. The viability in assay [4] was 30.4%. Also, the inhibition in assay [5] was 0.405%. For the same compound, the RAM network inhibition in assay [6] was 5.14%.

Turning to `CCN1CCN(C(=O)C2c3cc(OC)c(OC)cc3C(=O)N(C)C2c2ccc(SC)cc2)CC1` (stereo not given), the growth inhibition in assay [1] was -12.5%; in assay [2], -4.19%. Moreover, in assay [3], the viability increase was -3.74%. Moreover, the viability in assay [4] is 92.3%. In addition, in assay [5], the inhibition is 0.995%. The RAM network inhibition in assay [6] is 2.33%.

Consider `O=C(Nc1nnc(C2CC2)o1)c1ccc(S(=O)(=O)N2CCCc3ccccc32)cc1`, for which the growth inhibition is -18.1% in assay [1] and -2.5% in assay [2]. Moreover, the viability increase in assay [3] was -5.31%. Besides, the viability in assay [4] is 14.3% (active). Also, the inhibition in assay [5] was 0.79%. Also, the RAM network inhibition in assay [6] was -0.41%.

For `CC(C)Sc1nc(NCc2ccco2)c2c3c(sc2n1)COC(C)(C)C3`, the growth inhibition in assay [1] was 3.17%; in assay [2], 22.4%. Further, the viability increase in assay [3] was -8.23%. The viability in assay [4] is 56%. In addition, the inhibition in assay [5] was -0.26%. The RAM network inhibition in assay [6] was 7.33%.

As for `COc1ccc(-c2cc3ccccc3n2CC(O)Cn2nc(C)cc2C)cc1` (stereo not given), the growth inhibition is -6.15% in assay [1] and 12.6% in assay [2]. Besides, in assay [3], the viability increase is -4.13%. For the same compound, in assay [4], the viability is 69.5%. Also, the inhibition in assay [5] is 0.2%. The RAM network inhibition in assay [6] was 7.69%.

On to `COC(=O)c1cn(NC(=O)C2CCCCC2)c(=O)c2ccccc12`, for which the growth inhibition is 13.2% in assay [1] and 6.18% in assay [2]. Also, the viability increase in assay [3] was -1.25%. Further, the viability in assay [4] is 94.3%. Also, the inhibition in assay [5] is -0.16%. Moreover, in assay [6], the RAM network inhibition was 5.38%.

Take `CCSc1nnc(NC(=O)C2CC=CCC2C(=O)O)s1` (stereo not given): the growth inhibition was -17.7% in assay [1] and -7.56% in assay [2]. Also, in assay [3], the viability increase is -0.57%. In addition, in assay [4], the viability was 103%. Moreover, the inhibition in assay [5] was 0.665%. Also, the RAM network inhibition in assay [6] is 4%.

With `O=C(CS(=O)(=O)c1cn(Cc2cccc(F)c2)c2ccccc12)N1CCCCC1`, the growth inhibition in assay [1] is -12.9%; in assay [2], -2.79%. For the same compound, the viability increase in assay [3] is -3.96%. The viability in assay [4] is 73.2%. Further, the inhibition in assay [5] was 2.04%. In addition, the RAM network inhibition in assay [6] is 3.64%.

In the case of `Cc1ccc2c(c1)c(C)c(C)n2CC(O)Cn1nc(C)cc1C` (stereo not given), the growth inhibition was -13% in assay [1] and 3.35% in assay [2]. Further, the viability increase in assay [3] was -4.76%. Besides, in assay [4], the viability is 87.1%. Moreover, in assay [5], the inhibition was 2.1%. For the same compound, the RAM network inhibition in assay [6] is 0.58%.

Regarding `CCOCCCNC(=O)C1CCC(CNS(=O)(=O)c2ccc(F)cc2)CC1` (stereo not given), the figures for the growth inhibition in assay [1] and in assay [2] were -7.63% and 6.36%, respectively. Also, the viability increase in assay [3] was -2.28%. Further, the viability in assay [4] is 95.5%. For the same compound, in assay [5], the inhibition was 1.19%. Further, the RAM network inhibition in assay [6] is 7.28%.

Regarding `CC1(C)Cc2nc(-c3ccccc3)n3cnnc3c2CO1`, the growth inhibition in assay [1] is -8.06%; in assay [2], -4.3%. Besides, in assay [3], the viability increase is -1.77%. Further, in assay [4], the viability is 102%. Also, the inhibition in assay [5] was 0.36%. In addition, in assay [6], the RAM network inhibition was 4.42%.

For `CC1CCc2sc3nc(N4CCN(CCO)CC4)n4ncnc4c3c2C1` (stereo not given), the figures for the growth inhibition in assay [1] and in assay [2] were -9.92% and 7.57%, respectively. For the same compound, the viability increase in assay [3] was -7.82%. In assay [4], the viability was 73.3%. For the same compound, the inhibition in assay [5] is 0.655%. The RAM network inhibition in assay [6] is 5.04%.
